Source: PMC3263943 (Bioscience Reports, 2011)

Columns and labels:
human calmodulin (human) = human calmodulin (human) (UniProt P0DP23); assay: native gel or EMSA
human CaM (calmodulin) = human CaM (calmodulin) (Homo sapiens, UniProt P0DP23); assay: Native gel titration of CaM with peptide; assay type: binding; conditions: presence of calcium ions; from Kd,app by native gel densitometry
Outline: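 Bacterially expressed CaM (E. coli Rosetta (DE3), calcium-dependent phenyl-Sepharose purification) held at 35 μM, calcium present, with synthetic IQ-motif peptide at 18–350 μM; incubated 1 h at 22°C. Native 15% polyacrylamide gel in Tris/glycine pH 8.8, Coomassie-stained. Fraction bound = complex band/(complex + free CaM), background-corrected densitometry. Means of three independent experiments fitted to hyperbolic binding equation; Kd,app ± S.E.M. from fit.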

Row | Substance | Kd (human calmodulin (human)) [µM] | Ranking of affinity for CaM (human CaM (calmodulin))
1 | 3IQ2, peptide of the second IQ-motif of human IQGAP3 | 27 | 
2 | 3IQ3, peptide of the third IQ-motif of human IQGAP3 | 76 | 
3 | 3IQ4, peptide of the fourth IQ-motif of human IQGAP3 | 65 | 
4 | Ac-KNVNSIVKIQAFFRARKAQDDYR-NH2 [3IQ4] |  | followed by 3IQ4
